Source: the EternaBench riboswitch data

System: MS2 coat protein
Assay: apparent Kd, MS2 coat protein; higher = weaker binding; RNA-MaP array; tryptophan 2.4 mM where present
Outline: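 Each design was made on Illumina sequencing-chip clusters by stalled E. coli RNA polymerase and titrated with SNAP-549-labelled MS2 coat protein from 0.7 or 1.5 nM, doubling to 3 µM, in the absence and then the presence of constant ligand. The buffer was 100 mM Tris-HCl pH 7.5, 80 mM KCl, 4 mM MgCl2, BSA, DTT, yeast tRNA and Tween-20. The apparent Kd is the median of filtered per-cluster fits of binding curves, with green signal normalised to red-channel RNA signal and control-cluster median Fmax.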

[1] = designed as: ON switch for tryptophan, no ligand
[2] = ligand present: tryptophan, designed as: ON switch for tryptophan
[3] = designed as: OFF switch for tryptophan, no ligand
[4] = ligand present: tryptophan, designed as: OFF switch for tryptophan

Sequence	apparent Kd [1] [nM]	apparent Kd [2] [nM]	apparent Kd [3] [nM]	apparent Kd [4] [nM]
ACAUGAGGAUCACCCAUGUACAUCACCCGACGAGGACCGGUACGGCCGCCACUCGGGUAUAUAUAUACAUCGGGUGGUUUUGCAU	17.6	17.3		
CCUAUGCAGUCGGCCGCCACUGAGUCCUCAAUAAUAAAUUAAUAUACAUGAGGAUCACCCAUGUACAGGACCGGGACUGUAUAGG			205	167
GCCGCUGCCGCGAUAUGUAUGGGUGUGUAACGAGGACCGGUACGGCCGCCACUCGCGAUCGCACAUGAGGAUCACCCAUGUGUCC			53.7	78.5
UAAUGCAUGACGGCCGCCACUAGAACAUGAGGAUCACCCAUGUACGGCGGCCGUCAUGGGUGGACUAGGACCGGGUCAUGCAUAU			9.23	10.5
CGCAACAUGAGGAUCACCCAUGUAAUGACGCGAGGACCGGUACGGCCGCCACUCGCCUGGCAGUGAGCGCAUGCGGCCUGGGUAU			11.1	12.2
AUAAUAUAGACGGCCGCCACUAUAAACAUGAGGAACAUGAGGAUCACCCAUGUAUGAGGAUCACCUAGGACCGGGUCAUAUAUUA			55.8	42
CACAAUUUGUCGGCCGCCACUAAGGUAACUUUUCUCACAUGAGGAUCACCCAUGUGCCCGAAACUUAGGACCGGGAUAAUGGGUG	82.4	45.3		
UGACAGAUAACCGCUGGUGCUCUCGAGUUGCGAGGACCGGUACGGCCGCCACUCGACAACAUGAGGAUCACCCAUGUUGCGGGUC			102	49.8
CCUAUGCAGUCGGCCGCCACUGAACAUGAGGAUCACCCAUGUAAUUAAAAUUAUGAUCCUGAAAUCAGGACCGGGACUGUAUAGG			218	85.4
AAUGUAUGGCACAUGAGGAUCACCCAUGUGCGAGGACCGGUACGGCCGCCACUCGGUCCUGGGAUCUUAUUACUAUACAUUAAUG			11.6	24
UUAUAAGUACCGGUCCUCAGAUCCUCAUGACGAGGACCGGUACGGCCGCCACUCGAAACAUGAGGAUCACCCAUGUAAUAACAUC			19.6	20.7
UAACAUGAGGAUCACCCAUGUUUGAAGAAACGAGGACCGGUACGGCCGCCACUCGACGAGUGGAUGAAUAGUGGGCUUGUGUGCU	13.7	15		
GGUUACUCUACGGCCGCCACUGAUUAAUUAUAAACCUGUACAUAAACAUGAGGAUCACCCAUGUACAGGACCGGGUAGUGUAACC	37.8	26.8		
CGCCACUCGAGUGAUCCUCACGAGUGGCUACGAGGACCGGUACGGCCGCCACUCGAAUUAACAUGAGGAUCACCCAUGUACUCCA	93.6	19.1		
GGGUACAUCGCGGCCGCCACUUAUGUAAAUACAUGAGGAUCACCCAUGUCGAUGGAGACAUCGGAGAGGACCGGGUGAUGUACCG	36.1	35.9		
GUUAUAUACUCGGCCGCCACUGAGAGAGUCAUGUAAACAUGAGGAUCACCCAUGUAAUAUAUAUACAGGACCGGGAGUAUAGUAA			14.5	13
